Experimental data from ChEMBL document CHEMBL1124180, “Asymmetric synthesis and properties of the enantiomers of the antibacterial agent 7-(3-aminopyrrolidin-1-yl)-1-(2,4-difluorophenyl)-1,4-dihydro-6- fluoro-4-oxo-1,8-naphthyridine-3-carboxylic acid hydrochloride” (J Med Chem, 1988).
Converted amounts (≈) assume the structure as drawn.

Tests used:
Peptostreptococcus = test: In vitro activity against Peptostreptococcus sp.(TB-11); format: functional
In short: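 MIC for anaerobic bacteria, measured on Wilkins-Chalgren agar.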

Bacteroides fragilis [1] = test: In vitro activity against Bacteroides fragilis (784); format: functional
In short: (§1)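 MIC determined under anaerobic conditions on Wilkins-Chalgren agar.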

[2] = tested on: Peptoniphilus asaccharolyticus; test: In vitro activity against Peptococcus asaccharolyticus (ATCC 14963).; format: functional; in short: as §1
Bacteroides fragilis [3] = test: In vitro activity against Bacteroides fragilis (SFM2906A); format: functional; in short: as §1
Thomasclavelia ramosa = test: In vitro activity against Clostridium ramosum (7); format: functional; in short: as §1
Bacteroides fragilis [4] = test: In vitro activity against Bacteroides fragilis (105AT25285); format: functional; in short: as §1
Fusobacterium nucleatum = test: In vitro activity against Fusobacterium nucleatum (ATCC 25586); format: functional; in short: as §1
Clostridioides difficile [5] = test: In vitro activity against Clostridium difficile (ATCC 9689); format: functional
[6] = tested on: Bacteroides thetaiotaomicron; test: In vitro activity against Bacteroides thetaiotaomicron (SFM2975-2); format: functional; in short: as §1
Phocaeicola vulgatus [7] = test: In vitro activity against Bacteroides vulgatus(SFBC 2375); format: functional; in short: as §1
[8] = tested on: Prevotella melaninogenica; test: In vitro activity against Bacteroides melaninogenicus (ATCC 25845).; format: functional; in short: as §1
Clostridioides difficile [9] = test: In vitro activity against Clostridium difficile (ATCC 17857); format: functional
[10] = tested on: Bacteroides thetaiotaomicron; test: In vitro activity against thetaiotaomicron (ATCC 29741); format: functional
In short: (§2)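 Anaerobic MICs measured by agar dilution on Wilkins-Chalgren agar.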

Bacteroides fragilis [11] = test: In vitro activity against Bacteroides fragilis (SFM2975-7); format: functional; in short: as §1
Clostridium perfringens [12] = test: In vitro activity against Clostridium perfringens (SFBC 2026); format: functional
Veillonella parvula = test: In vitro activity against Veillonella parvula (ATCC 10790); format: functional; in short: as §2
Hoylesella loescheii = test: In vitro activity against Bacteroides loescheii (ATCC 15930).; format: functional; in short: as §1
Phocaeicola vulgatus [13] = test: In vitro activity against Bacteroides vulgatus(792); format: functional; in short: as §1
Finegoldia magna = test: In vitro activity against Peptococcus magnus (ATCC 29328); format: functional; in short: as §1
[14] = tested on: Bacteroides thetaiotaomicron; test: In vitro activity against Bacteroides thetaiotaomicron (106); format: functional; in short: as §1
Prevotella disiens = test: In vitro activity against Bacteroides disiens (ATCC 29426); format: functional; in short: as §1
Clostridium perfringens [15] = test: In vitro activity against Clostridium perfringens (104AT13124); format: functional
[16] = tested on: Bacteroides thetaiotaomicron; test: In vitro activity against Bacteroides thetaiotaomicron (ATCC 29742); format: functional; in short: as §1
Bacteroides fragilis [17] = test: In vitro activity against Bacteroides fragilis (UC-2); format: functional; in short: as §1
Parvimonas micra [18] = test: In vitro activity against Peptostreptococcus micros (ATCC 33270).; format: functional; in short: as §1
Prevotella bivia [19] = test: In vitro activity against Bacteroides bivius(B 6140); format: functional; in short: as §1
[20] = tested on: Bacteroides thetaiotaomicron; test: microbe, parasite or virus in culture; conditions: ATCC 29741
[21] = tested on: Peptostreptococcus anaerobius; test: In vitro activity against Peptostreptococcus anaerobius (ATCC 27337); format: functional; in short: as §1
Prevotella bivia [22] = test: In vitro activity against t Bacteroides bivius(B 6140); format: functional; in short: as §2
Mus musculus [23] = test: In vivo activity against Escherichia coli Juhl(100X LD50), when administered po( each compound tested at 3 doses with 10 animals); format: functional
In short: (§3)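 Mice were challenged intraperitoneally with the organism. The compound was given orally as a total dose split into equal portions at 1 and 5 h post-infection. Three doses were used, with 10 animals per dose.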

Fusobacterium = test: In vitro activity against Fusobacterium sp.(GS-10); format: functional; in short: as §1
Cutibacterium acnes = test: In vitro activity against Propionibacterium acnes (132); format: functional; in short: as §1
Mus musculus [24] = test: In vivo activity against Pseudomonas aeruginosa A5007 (100X LD50), administered po( each compound tested at 3 doses with 10 animals); format: functional; in short: as §3
Mus musculus [25] = test: In vivo activity against Escherichia coli Juhl(100X LD50), when administered sc( each compound tested at 3 doses with 10 animals); format: functional
In short: (§4)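 Mice were challenged intraperitoneally with the organism. The compound was given subcutaneously as a total dose split into equal portions at 1 and 5 h post-infection. Three doses were used, with 10 animals per dose.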

Bacteroides fragilis [26] = test: In vitro activity against Bacteroides fragilis (SFM2929-1); format: functional; in short: as §1
Mus musculus [27] = test: In vivo activity against Pseudomonas aeruginosa A5007 (100X LD50), administered sc ( each compound tested at 3 doses with 10 animals); format: functional; in short: as §4
Parvimonas micra [28] = test: In vitro activity against Peptostreptococcus micros (ATCC 33270); format: functional; in short: as §1

Structure (SMILES)	MIC (Peptostreptococcus) [µg/mL]	MIC (Bacteroides fragilis [1]) [µg/mL]	MIC [2] [µg/mL]	MIC (Bacteroides fragilis [3]) [µg/mL]	MIC (Bacteroides fragilis [4]) [µg/mL]	MIC (Fusobacterium nucleatum) [µg/mL]	MIC (Phocaeicola vulgatus [7]) [µg/mL]	MIC [8] [µg/mL]	MIC (Bacteroides fragilis [11]) [µg/mL]	MIC (Veillonella parvula) [µg/mL]	MIC (Hoylesella loescheii) [µg/mL]	MIC (Phocaeicola vulgatus [13]) [µg/mL]	MIC (Finegoldia magna) [µg/mL]	MIC (Prevotella disiens) [µg/mL]	MIC (Bacteroides fragilis [17]) [µg/mL]	other results
CCC[C@@H]1C[C@@H](C(=O)N[C@@H]([C@H]2O[C@H](SC)[C@H](O)[C@@H](O)[C@H]2O)[C@H](C)Cl)N(C)C1 [CLINDAMYCIN]	0.06 (≈ 0.141 µM)	1 (≈ 2.35 µM)	0.06 (≈ 0.141 µM)	0.5 (≈ 1.18 µM)	2 (≈ 4.71 µM)	0.25 (≈ 0.588 µM)	< 0.015	0.03 (≈ 0.0706 µM)	2 (≈ 4.71 µM)	0.06 (≈ 0.141 µM)	0.5 (≈ 1.18 µM)	< 0.015	1 (≈ 2.35 µM)	< 0.015	0.5 (≈ 1.18 µM)	MIC (Thomasclavelia ramosa): 1 µg/mL (≈ 2.35 µM); MIC (Clostridioides difficile [5]): 4 µg/mL (≈ 9.41 µM); MIC [6]: 0.5 µg/mL (≈ 1.18 µM); MIC (Clostridioides difficile [9]): 8 µg/mL (≈ 18.8 µM); MIC [10]: 8 µg/mL (≈ 18.8 µM); MIC (Clostridium perfringens [12]): 0.25 µg/mL (≈ 0.588 µM); MIC [14]: 4 µg/mL (≈ 9.41 µM); MIC (Clostridium perfringens [15]): 0.03 µg/mL (≈ 0.0706 µM); MIC [16]: 4 µg/mL (≈ 9.41 µM); MIC (Parvimonas micra [18]): 0.06 µg/mL (≈ 0.141 µM); MIC (Prevotella bivia [19]): < 0.015 µg/mL
O=C(O)c1cn(C2CC2)c2cc(N3CCNCC3)c(F)cc2c1=O [CIPROFLOXACIN]	2 (≈ 6.04 µM)	4 (≈ 12.1 µM)	2 (≈ 6.04 µM)	4 (≈ 12.1 µM)	4 (≈ 12.1 µM)	4 (≈ 12.1 µM)	8 (≈ 24.1 µM)	2 (≈ 6.04 µM)	8 (≈ 24.1 µM)	0.25 (≈ 0.754 µM)	8 (≈ 24.1 µM)	8 (≈ 24.1 µM)	0.25 (≈ 0.754 µM)	2 (≈ 6.04 µM)	4 (≈ 12.1 µM)	MIC [20]: 32 µg/mL (≈ 96.6 µM); MIC [21]: 2 µg/mL (≈ 6.04 µM); MIC (Prevotella bivia [22]): 2 µg/mL (≈ 6.04 µM); ED50 (Mus musculus [23]): 1.3 mg/kg; MIC (Fusobacterium): 4 µg/mL (≈ 12.1 µM); MIC (Cutibacterium acnes): 2 µg/mL (≈ 6.04 µM); ED50 (Mus musculus [24]): 15.1 mg/kg; ED50 (Mus musculus [25]): 0.3 mg/kg; MIC (Bacteroides fragilis [26]): 8 µg/mL (≈ 24.1 µM); ED50 (Mus musculus [27]): 4.1 mg/kg; MIC (Parvimonas micra [28]): 0.5 µg/mL (≈ 1.51 µM)
